M5 ag: CHRM5 agonism in calcium assay; P08912; CHO-K1 hM5 cells, Fluo-8 calcium fluorescence; 0% DMSO wells, 100% maximal acetylcholine response; activation, % at 3 µM; actives 0.19% (n = 360,000); AID 624037;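 active = activation above the run's mean over test compounds plus 3 SD, cut at about 23% in these data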;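 note: signal is peak over basal fluorescence ratio across the kinetic read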
M4 PAM: CHRM4 positive allosteric modulation; P08173; CHO-K1 hM4/Gqi5, Fluo-8 calcium fluorescence, ACh EC20; 0% = ACh EC20, 100% = maximal ACh; activation, % at 3 µM; actives 0.4% (n = 360,000); AID 624126;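 active = activation above its plate's cutoff, the mean activation of sample wells plus 3 SD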
Target sequence (P08173 whole entry, looked up): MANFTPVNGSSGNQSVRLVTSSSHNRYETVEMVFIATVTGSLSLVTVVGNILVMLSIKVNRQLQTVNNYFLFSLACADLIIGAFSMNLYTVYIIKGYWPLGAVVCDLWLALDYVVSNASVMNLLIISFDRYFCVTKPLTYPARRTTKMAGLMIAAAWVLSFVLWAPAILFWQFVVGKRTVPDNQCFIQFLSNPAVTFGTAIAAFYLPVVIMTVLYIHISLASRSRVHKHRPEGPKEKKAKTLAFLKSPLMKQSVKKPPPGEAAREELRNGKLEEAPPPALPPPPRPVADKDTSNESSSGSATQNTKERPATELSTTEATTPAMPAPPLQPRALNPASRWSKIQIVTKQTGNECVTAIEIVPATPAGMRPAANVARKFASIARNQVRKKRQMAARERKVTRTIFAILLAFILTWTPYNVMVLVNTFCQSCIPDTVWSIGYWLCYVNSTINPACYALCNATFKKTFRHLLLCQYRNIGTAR
M5 PAM: positive allosteric modulators of human muscarinic M5 receptor. CHO-K1 hM5, Fluo-8 calcium, ACh EC20 PAM; 0% = ACh EC20, 100% = ACh EC100. actives 0.3% (n = 360,000). activation, % at 3 µM. P08912. AID 624038;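 active = activation above the run cutoff, the mean activation of all test compounds plus 3 SD, cut at about 18% in these data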
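system = human M5 receptor in CHO-K1 cells | reagent = EC20 acetylcholine as agonist stimulus | compound dosing = single-point, 3 µM nominal | incubation = Fluo-8 loading 80 min at 37 °C plus 30 min room temperature | detection = Fluo-8 calcium dye fluorescence, kinetic read | benchmarks = low control EC20 acetylcholine (0%), high control EC100 acetylcholine (100%)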
M4 ag: CHRM4 agonism in calcium assay; activation, % at 3 µM; CHO-K1 hM4/Gqi5, Fluo-8 calcium fluorescence; vehicle 0%, full acetylcholine response 100%; actives 0.14% (n = 360,000); P08173; AID 624127;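 active = activation above the run mean over all test wells plus 3 SD, cut at about 32% in these data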;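 note: peak over basal fluorescence ratio per well then scaled between controls; 0% = DMSO wells and 100% = acetylcholine at EC100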
CHRM4 antagonist: blocks acetylcholine activation of human M4 receptor. inhibition, % at 3 µM. actives 0.73% (n = 360,000). CHO-hM4 cells, ACh EC80, Fluo-8 calcium fluorescence. AID 624125;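 active = inhibition above its plate's cutoff, the mean inhibition of sample wells plus 3 SD, cut at about 27% in these data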;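 note: 0% = acetylcholine EC80 with DMSO and 100% = DMSO without agonist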
CHRM5 antagonist: blocks acetylcholine activation of human M5 receptor. P08912. CHO-hM5 cells, Fluo-8 calcium fluorescence, ACh EC80. inhibition, % at 3 µM. actives 0.59% (n = 360,000);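 active = inhibition above a per-plate cutoff, the mean of that plate's test compounds plus 3 SD, cut at about 27% in these data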;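 note: 0% = acetylcholine EC80 with DMSO and 100% = DMSO without agonist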
Numbers without * were called inactive. Sampled rows, rich in hits. Any-hit rate of the full collection: about 1.8%.

SMILES	M5 ag	M4 PAM	M5 PAM	M4 ag	CHRM4 antagonist	CHRM5 antagonist
O=C(Nc1nc2nccc(-c3ccccc3)n2n1)c1ccccc1	-3	-16	-3	-1	100*	11
CCC1CCCCN1S(=O)(=O)c1ccc([N+](=O)[O-])cc1 (stereo unspecified)	-23	-14	-16	-1	28*	5
CCCC(=O)OCCNc1cc(Sc2nc3ccccc3[nH]2)c2nonc2c1[N+](=O)[O-]	-4	-14	-2	4	55*	34*
Cc1ccc(C2NC(=S)NC3=C2C(=O)CCC3)cc1 (stereo unspecified)	-2	0	2	1	-3	4
O=C(O)c1ccc2c(c1)C(=O)N(CCC1=CCCCC1)C2=O	3	11	2	1	-4	-9
O=C(NCC1CCCO1)c1ccc(NC(=O)c2ccc([N+](=O)[O-])cc2)cc1 (stereo unspecified)	14	13*	13	6	-9	-29
COCC(C)n1c(COc2ccccc2F)nnc1SCC(=O)Nc1oc(C)c2c(C)n[nH]c(=O)c12 (stereo unspecified)	-3	4	-7	0	-10	-1
CCOC(=O)C1CCN(C(=O)CCCN2C(=O)c3ccccc3C2=O)CC1	-5	6	10	1	-5	8
COc1ccc(C(=O)N2CCCC(Nc3ccc(C)c(C)c3)C2)cc1 (stereo unspecified)	-1	1	0	1	1	0
COc1cccc(-c2ccccc2C2=CC(=O)CC(C)(C)C2=O)c1	0	-1	-1	1	1	6
CCOC(=O)[C@H]1[C@H]2COc3ccc(OC)cc3[C@@H]2N2C(=O)CN(C)C(=O)[C@@]12C	4	2	-14	1	1	3
COCCCOc1cc(NCc2ccccc2)c2ncn(C(C)C)c2c1	2	12	7	0	-13	1
CCn1cc(C(=O)NCCOC)c(=O)c2ccc(C)nc21	-4	-2	-16	0	0	0
CCC(OC(=O)c1ccco1)C(=O)NCc1ccc(C)cc1 (stereo unspecified)	-4	-6	-5	0	9	0
O=C(NCCCN1CCOCC1)c1cc2ccccc2cc1O	-2	12	5	1	-3	-2
CCOC(=O)c1c(NC(=O)c2ccco2)sc2c1CCCCC2	1	4	-1	-2	-1	9
CCCCCCCCCC[n+]1cccc(C(=O)N(CC)CC)c1	-10	-17	-15	0	44*	8
COc1ccc2c3c(cccc13)C(=O)CC2	34*	-22	-10	78*	26	29*
O=C(C(=Cc1ccc(O)cc1)c1ccccc1)c1ccccc1	-3	2	-13	0	-5	-1
C/C(=N/NC(=O)c1cc(-c2ccccc2)nc2c(Cl)cccc12)c1cccnc1	4	26*	25*	2	-4	-11
Cc1ccc(NS(=O)(=O)c2cc([N+](=O)[O-])ccc2NNC(=S)Nc2cccc(Cl)c2)c(C)c1	-1	-6	-13	6	4	24
CCOC(=O)c1ccc(NC(=O)c2ncn3c2C(=O)NC[C@H]3C)cc1	0	11	0	1	-17	1
COC(c1ccccc1)c1nnc(CCC(=O)N2CCN(Cc3cccs3)CC2)o1 (stereo unspecified)	-3	-1	-2	2	1	4
COc1ccccc1CN1C[C@@H]2C[C@@H](c3ccc(Cl)cc3)N3CCC[C@@]23C1=O	-10	-14	0	1	19	2
COc1cc2c(cc1OC)C(c1cc(Br)c(OC)c(OC)c1)CC(=O)N2 (stereo unspecified)	-2	-1	-5	1	-3	-2
SMILES	M5 ag	M4 PAM	M5 PAM	M4 ag	CHRM4 antagonist	CHRM5 antagonist
Cc1cc(C(=O)OCn2nnc3ccccc3c2=O)c(C)n1-c1ccccc1	-6	-6	-7	0	-11	-2
O=C(COc1ncnc2ccc(Br)cc12)NC1CCCC1	3	25*	4	2	-11	-4
CC[C@H](C)[C@H]1CNC(=S)N1CC1CCN(CC2CCC(C)CC2)CC1 (stereo partly specified)	-3	-11	-12	1	10	4
O=C1c2cccc3cccc(c23)C(=O)N1CC1CCN(CC(O)COc2ccc3ccccc3c2)CC1 (stereo unspecified)	-2	-44	-19	26	101*	21
CCOC(=O)c1cc(-c2ccc3c(c2)OCCO3)n[nH]1	6	27*	14	-1	-17	-13
CCCc1ccc2oc(C(=O)N(Cc3nccn3C)C(C)C)c(C)c2c1	-2	17*	10	2	-28	-1
CC(C)Cn1c(N)c(C(=O)CCl)c(=O)n(C)c1=O	5	3	-4	3	3	10
Cc1nc2ccccc2n1CC(=O)NCCN1CCOCC1	1	28	1	1	32*	0
CCN(CC)CCCNC(=S)N1CCN(c2nc(-c3ccccc3)cs2)CC1	-1	-11	2	17	-4	3
CC(=O)Nc1ccc(OCC(O)Cn2c3ccccc3c3ccccc32)cc1 (stereo unspecified)	3	16	0	11	0	-2
O=[N+]([O-])c1ccc(S(=O)(=O)CC2CSc3nc4ccccc4n32)cc1 (stereo unspecified)	3	33*	-6	0	8	5
Cc1sc(NC(=O)c2ccco2)nc1-c1ccc2c(c1)CC(C)N2C(=O)C1CC1 (stereo unspecified)	5	-15	-16	17	32*	18
Cc1cccc(C)c1-n1cccc1/C=C1/C(=N)N2C(=NC1=O)SN=C2S(C)(=O)=O	-10	-11	-18	-1	8	19
COc1ccc(C#Cc2cccc(-c3nc(C(=O)NCc4ccc(Oc5ccccc5)cc4)cc4c3[C@@H](CCO)N(S(=O)C(C)(C)C)C4)c2)cc1OC (stereo partly specified)	5	-1	0	2	-8	5
Fc1ccccc1CN1CCCN(C(=S)Nc2cccc(Cl)c2)C1	3	-17	-27	23	11	29*
COC(=O)C1CCN(C(=O)/C(C)=C\c2ccccc2)CC1	1	6	-3	1	4	4
C[n+]1ccccc1/C=C/c1cc(Br)ccc1O	-2	-13	-16	1	12	34*
CC(=O)N1CCN(c2ccc(Oc3ccc([N+](=O)[O-])c(C(F)(F)F)c3)cc2)CC1	5	-11	-14	15	13	27*
COc1ccc2[nH]c(=O)c(CNC3CCCCC3)cc2c1	2	23*	23*	2	-22	-1
N#Cc1c2c(c(-n3cnc4ccccc43)n3c1nc1ccccc13)CCC2	-1	-1	47*	0	-10	31*

Assay outcomes (PubChem BioAssay)
